Activity calls are given as the source filed them. No cut-off for these calls is given here.
What was measured:
MCF7 [1] = experiment: Growth inhibition of human MCF7 cells by MTT assay; type: functional, cell-based
Method in brief: (§1)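 MTT viability. Cells seeded for 24 h, then exposed to compound for 48 h in DMEM/F-12 or DMEM with 5% FBS. Vehicle controls received matching DMSO. MTT added at 0.5 mg/mL for 3 h at 37 °C. Formazan dissolved in DMSO and absorbance read at 570 nm.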

A549 [2] = experiment: Growth inhibition of human A549 cells by MTT assay; type: functional, cell-based; method in brief: as §1
Hep 3B2 = experiment: Growth inhibition of human Hep3B cells by MTT assay; type: functional, cell-based; method in brief: as §1
[3] = target: T1, Prostaglandin G/H synthase 1 (Ovis aries, UniProt P05979); experiment: Inhibition of ovine COX1 assessed as reduction in PGH2 formation by measuring PGF2alpha by colorimetric assay
T1 sequence (P05979 whole entry): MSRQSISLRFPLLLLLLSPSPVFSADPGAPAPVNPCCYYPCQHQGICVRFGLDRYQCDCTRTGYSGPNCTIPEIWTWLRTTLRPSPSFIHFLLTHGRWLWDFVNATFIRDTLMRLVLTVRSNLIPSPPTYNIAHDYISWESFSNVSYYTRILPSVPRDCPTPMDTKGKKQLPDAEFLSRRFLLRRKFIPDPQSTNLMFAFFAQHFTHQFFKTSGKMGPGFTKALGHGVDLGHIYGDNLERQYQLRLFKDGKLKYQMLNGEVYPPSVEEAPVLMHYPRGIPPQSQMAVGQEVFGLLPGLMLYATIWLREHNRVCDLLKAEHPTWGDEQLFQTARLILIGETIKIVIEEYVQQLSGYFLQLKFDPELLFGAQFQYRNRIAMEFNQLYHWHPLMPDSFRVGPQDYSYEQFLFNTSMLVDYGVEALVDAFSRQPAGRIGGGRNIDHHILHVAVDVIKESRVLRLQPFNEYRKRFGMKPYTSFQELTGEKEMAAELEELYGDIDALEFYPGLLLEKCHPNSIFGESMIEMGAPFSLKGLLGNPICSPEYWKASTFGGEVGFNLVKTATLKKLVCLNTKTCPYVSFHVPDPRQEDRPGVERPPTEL
Method in brief: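 Colorimetric COX inhibitor screening kit run per the manufacturer, using ovine COX-1. IC50 calculated from three determinations.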

PC-3 = experiment: Anticancer activity against human PC3 cells; type: functional, cell-based
MCF7 [4] = experiment: Anticancer activity against human MCF7 cells; type: functional, cell-based
A549 [5] = experiment: Induction of apoptosis in human A549 cells assessed as caspe-3/7 activation at 5 to 20 uM incubated for 24 hrs by Caspase-Glo 3/7 luminescence assay; type: functional, cell-based
Method in brief: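 A549 cells plated at 1 x 10^4 per well and allowed 24 h to settle. Medium removed, then compounds added for 24 h at 5, 10 and 20 μM. Vehicle controls received equivalent DMSO. Caspase-3/7 activity read by Caspase-Glo 3/7 luminescence (RLU). Mean ± S.D. (n = 5), experiment done 3 times. Compared with vehicle by one-way ANOVA with Dunnett's test.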

SMILES | IC50 (MCF7 [1]) | IC50 (A549 [2]) | IC50 (Hep 3B2) | IC50 [3] | IC50 (PC-3) | IC50 (MCF7 [4]) | Activity (A549 [5])
N#Cc1c(N=Cc2cccnc2)c(C(=O)Nc2ccc(Cl)cc2)n2c1CCC2 | 22.5 µM | 23 µM | 31.2 µM | 5.78 µM |  |  | 
N#Cc1c(/N=C/c2ccc([N+](=O)[O-])cc2)c(C(=O)Nc2cc(Cl)cc(Cl)c2)n2c1CCC2 | 7.9 µM | 16.2 µM | 14 µM |  | 8.54 µM | 7.9 µM | 
Cc1ccc(NC(=O)c2c(N=Cc3cccs3)c(C#N)c3n2CCC3)cc1 | 5.35 µM | 11.4 µM | 13.8 µM | 10.4 µM |  |  | 
Cc1ccc(NC(=O)c2c(N=Cc3cccnc3)c(C#N)c3n2CCC3)cc1 | 18.3 µM | 20.5 µM | 34.8 µM | 9.54 µM |  |  | 
N#Cc1c(N=Cc2cccs2)c(C(=O)Nc2ccc(Cl)cc2)n2c1CCC2 | 4.72 µM | 22.8 µM | 11.6 µM | 7.68 µM |  |  | 
N#Cc1c(N=Cc2ccc3ccccc3c2)c(C(=O)Nc2ccccc2)n2c1CCC2 | 5.77 µM | 7.11 µM | 10.2 µM | 7.98 µM |  |  | Active
Cc1ccc(NC(=O)c2c(N=Cc3ccco3)c(C#N)c3n2CCC3)cc1 | 16.1 µM | 29.4 µM | 24.4 µM | 9.23 µM |  |  | 
